For 26 molecules, IC50 results are on record in BindingDB's records for doi:10.1021/jm9900321 (Dupont Pharmaceuticals, 2000).

Experiment [1] in a line: Inhibition of platelet aggregation in human platelet rich plasma (PRP).
In experiment [2] the target is T1, Integrin alpha-IIb/beta-3 (Homo sapiens, UniProt P08514+P05106). Kind of experiment: Inhibition of platelet aggregation in human gel-purified platelets containing fibrinogen (GPP+Fg). The method in brief: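 Platelets are gel-filtered from human PRP on sepharose (2×10⁸ platelets/mL). They are assayed with 1 mM CaCl₂ and 1 mg/mL fibrinogen across a range of test-agent concentrations, and IC₅₀ is calculated from the inhibition curve.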

In experiment [3] the target is T1, Integrin alpha-IIb/beta-3. Kind of experiment: Inhibition of platelet aggregation in human platelet rich plasma (PRP). The gist of the method: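 Human PRP is obtained by centrifuging blood at 150g for 10 min; platelet-poor plasma serves as the 100% transmittance blank. PRP at 2×10⁸ platelets/mL is preincubated with test agent at several concentrations for 8 min. It is then stimulated with ADP (10 μM final), and aggregation is followed as light transmittance over time to derive IC₅₀.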

T1 sequence (P05106 27-788 limits assumed): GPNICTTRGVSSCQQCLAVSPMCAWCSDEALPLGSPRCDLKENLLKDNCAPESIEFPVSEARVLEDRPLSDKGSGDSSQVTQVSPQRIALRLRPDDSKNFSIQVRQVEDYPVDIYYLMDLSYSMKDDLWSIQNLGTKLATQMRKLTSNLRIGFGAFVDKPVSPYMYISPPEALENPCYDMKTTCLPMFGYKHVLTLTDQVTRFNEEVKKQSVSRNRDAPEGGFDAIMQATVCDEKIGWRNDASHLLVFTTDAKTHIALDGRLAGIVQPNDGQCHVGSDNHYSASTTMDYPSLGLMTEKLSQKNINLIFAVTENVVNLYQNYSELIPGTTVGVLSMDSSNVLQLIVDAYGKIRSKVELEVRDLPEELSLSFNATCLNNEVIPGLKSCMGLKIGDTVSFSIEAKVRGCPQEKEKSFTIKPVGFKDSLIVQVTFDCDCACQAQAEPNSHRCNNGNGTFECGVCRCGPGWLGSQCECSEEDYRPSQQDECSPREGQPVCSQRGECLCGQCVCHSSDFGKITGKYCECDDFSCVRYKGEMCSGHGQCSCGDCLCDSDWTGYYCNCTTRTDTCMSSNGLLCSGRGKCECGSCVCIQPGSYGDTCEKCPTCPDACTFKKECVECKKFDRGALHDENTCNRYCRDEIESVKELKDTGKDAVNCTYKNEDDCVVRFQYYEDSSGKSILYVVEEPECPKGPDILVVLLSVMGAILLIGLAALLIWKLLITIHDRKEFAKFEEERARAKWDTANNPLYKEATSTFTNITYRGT
T1 sequence (P08514 32-887 limits assumed): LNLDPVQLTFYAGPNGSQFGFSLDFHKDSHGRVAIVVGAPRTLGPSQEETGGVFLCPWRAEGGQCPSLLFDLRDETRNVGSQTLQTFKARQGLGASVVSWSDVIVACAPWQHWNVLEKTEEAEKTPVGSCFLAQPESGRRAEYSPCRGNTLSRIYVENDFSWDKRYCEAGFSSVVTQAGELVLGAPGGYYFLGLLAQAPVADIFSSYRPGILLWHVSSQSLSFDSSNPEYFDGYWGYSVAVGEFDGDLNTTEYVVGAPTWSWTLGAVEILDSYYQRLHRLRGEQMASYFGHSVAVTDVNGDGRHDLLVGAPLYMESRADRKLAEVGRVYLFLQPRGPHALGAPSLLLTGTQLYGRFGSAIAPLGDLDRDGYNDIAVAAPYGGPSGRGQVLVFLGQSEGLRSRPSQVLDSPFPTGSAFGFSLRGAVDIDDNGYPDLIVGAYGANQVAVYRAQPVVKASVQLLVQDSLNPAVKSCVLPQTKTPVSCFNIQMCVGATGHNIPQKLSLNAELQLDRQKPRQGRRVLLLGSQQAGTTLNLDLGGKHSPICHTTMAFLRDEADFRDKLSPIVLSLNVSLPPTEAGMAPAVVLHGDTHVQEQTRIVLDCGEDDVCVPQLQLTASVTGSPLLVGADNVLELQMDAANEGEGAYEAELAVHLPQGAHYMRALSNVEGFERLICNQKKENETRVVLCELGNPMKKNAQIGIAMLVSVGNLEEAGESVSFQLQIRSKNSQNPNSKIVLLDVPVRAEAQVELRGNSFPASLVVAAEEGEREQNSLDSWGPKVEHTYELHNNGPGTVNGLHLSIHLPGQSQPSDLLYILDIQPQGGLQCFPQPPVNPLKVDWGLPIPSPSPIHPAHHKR
T1 sequence (P08514 891-1039 limits assumed): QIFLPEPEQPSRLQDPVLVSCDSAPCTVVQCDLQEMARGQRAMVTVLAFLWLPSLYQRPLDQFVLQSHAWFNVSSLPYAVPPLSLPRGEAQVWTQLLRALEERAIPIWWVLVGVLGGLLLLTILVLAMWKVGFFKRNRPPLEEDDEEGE

For orientation: IC50 means the concentration at which inhibition is half-maximal. Regarding `N=C(N)c1ccc(C2=NO[C@@H](CC(=O)NCCC(=O)O)C2)cc1`, the figures for the IC50 in experiment [1] and in experiment [2] were 0.24 µM and 0.14 µM, respectively. Turning to `Cc1cc(C)c(S(=O)(=O)N[C@H](CNC(=O)C2=NOC(CCCCNc3ncc[nH]3)C2)C(=O)O)c(C)c1` (stereo partly specified), the IC50 was determined as 68 µM in experiment [1] and 28 µM in experiment [2]. Take `O=C(NC[C@H](NS(=O)(=O)c1c(Cl)cccc1Cl)C(=O)O)C1=NOC(CCCCNc2ncc[nH]2)C1` (stereo partly specified) [2-(2,6-Dichloro-benzenesulfonylamino)-3-({5-[4-(1H-imidazol-2-ylamino)-butyl]-4,5-dihydro-isoxazole-3-carbonyl}-amino)-propionic acid]: the results for the IC50 in experiment [1] and in experiment [2] were 0.35 µM and 0.19 µM, respectively. Consider `Cc1cccc(Cl)c1S(=O)(=O)N[C@@H](CNC(=O)C1=NOC(CCCCNc2ncc[nH]2)C1)C(=O)O` (stereo partly specified) [2-(2-Chloro-6-methyl-benzenesulfonylamino)-3-({5-[4-(1H-imidazol-2-ylamino)-butyl]-4,5-dihydro-isoxazole-3-carbonyl}-amino)-propionic acid], for which half-maximal inhibition in experiment [1] (IC50) was put at 0.39 µM. The molecule `O=C(NC[C@H](NS(=O)(=O)c1c(Cl)cc(-c2ccccc2)cc1Cl)C(=O)O)C1=NOC(CCCCNc2ncc[nH]2)C1` (stereo partly specified) [2-(3,5-Dichloro-biphenyl-4-sulfonylamino)-3-({5-[4-(1H-imidazol-2-ylamino)-butyl]-4,5-dihydro-isoxazole-3-carbonyl}-amino)-propionic acid] displayed an IC50 in experiment [1] of 1.6 µM. Turning to `Cc1cc(-c2ccccc2)cc(C)c1S(=O)(=O)N[C@@H](CNC(=O)C1=NOC(CCCCNc2ncc[nH]2)C1)C(=O)O` (stereo partly specified) [2-(3,5-Dimethyl-biphenyl-4-sulfonylamino)-3-({5-[4-(1H-imidazol-2-ylamino)-butyl]-4,5-dihydro-isoxazole-3-carbonyl}-amino)-propionic acid], the IC50 is 3.1 µM in experiment [1] and 0.69 µM in experiment [2].

As for `Cc1cc(-c2ccccc2)cc(C)c1S(=O)(=O)N[C@@H](CNC(=O)C1=NOC(CCCCNc2ccccn2)C1)C(=O)O` (stereo partly specified) [2-(3,5-Dimethyl-biphenyl-4-sulfonylamino)-3-({5-[4-(pyridin-2-ylamino)-butyl]-4,5-dihydro-isoxazole-3-carbonyl}-amino)-propionic acid], the IC50 in experiment [1] was more than 100 µM. Turning to `Cc1noc(C)c1S(=O)(=O)N[C@@H](CNC(=O)C1=NOC(CCCCNc2ncc[nH]2)C1)C(=O)O` (stereo partly specified) [2-(3,5-Dimethyl-isoxazole-4-sulfonylamino)-3-({5-[4-(1H-imidazol-2-ylamino)-butyl]-4,5-dihydro-isoxazole-3-carbonyl}-amino)-propionic acid], half-maximal inhibition in experiment [1] (IC50) required 1.5 µM. In turn, `CC(C)c1ccc(S(=O)(=O)N[C@@H](CNC(=O)C2=NOC(CCCCNc3ccccn3)C2)C(=O)O)cc1` (stereo partly specified) [2-(4-Isopropyl-benzenesulfonylamino)-3-({5-[4-(pyridin-2-ylamino)-butyl]-4,5-dihydro-isoxazole-3-carbonyl}-amino)-propionic acid] showed an IC50 in experiment [1] of more than 100 µM. `O=C(NC[C@H](NS(=O)(=O)c1ccc(-c2ccccc2)cc1)C(=O)O)C1=NOC(CCCCNc2ncc[nH]2)C1` (stereo partly specified) [2-(Biphenyl-4-sulfonylamino)-3-({5-[4-(1H-imidazol-2-ylamino)-butyl]-4,5-dihydro-isoxazole-3-carbonyl}-amino)-propionic acid]: the IC50 turned out to be 43 µM in experiment [1] and 5 µM in experiment [2].

In turn, `O=C(NC[C@H](NS(=O)(=O)c1cccc2ccccc12)C(=O)O)C1=NOC(CCCCNc2ccccn2)C1` (stereo partly specified) [2-(Naphthalene-1-sulfonylamino)-3-({5-[4-(pyridin-2-ylamino)-butyl]-4,5-dihydro-isoxazole-3-carbonyl}-amino)-propionic acid] returned an IC50 in experiment [1] of more than 100 µM. As for `N[C@@H](CNC(=O)C1=NOC(CCCCNc2ncc[nH]2)C1)C(=O)O` (stereo partly specified) [2-Amino-3-({5-[4-(1H-imidazol-2-ylamino)-butyl]-4,5-dihydro-isoxazole-3-carbonyl}-amino)-propionic acid], the IC50 in experiment [1] is 84 µM; in experiment [2], 47 µM. Take `O=C(NC[C@H](NS(=O)(=O)c1ccccc1)C(=O)O)C1=NOC(CCCCNc2ccccn2)C1` (stereo partly specified) [2-Benzenesulfonylamino-3-({5-[4-(pyridin-2-ylamino)-butyl]-4,5-dihydro-isoxazole-3-carbonyl}-amino)-propionic acid]: the IC50 was 30 µM in experiment [1] and 18 µM in experiment [2].

Turning to `O=C(N[C@@H](CNC(=O)C1=NOC(CCCCNc2ccccn2)C1)C(=O)O)OCc1ccccc1` (stereo partly specified) [2-Benzyloxycarbonylamino-3-({5-[4-(pyridin-2-ylamino)-butyl]-4,5-dihydro-isoxazole-3-carbonyl}-amino)-propionic acid], the IC50 in experiment [2] was 85 µM; in experiment [3] it was more than 100 µM. For the molecule `Cc1cc(C)c(S(=O)(=O)N[C@@H](CNC(=O)C2=NOC(CCCCNS(N)(=O)=O)C2)C(=O)O)c(C)c1` (stereo partly specified) [2-[2,4,6-trimethylphenylsulfonylamino]-3-[5-(4-aminosulfonylamino)butyl)isoxazolin-3-ylcarbonyl]amino-propionic acid], in experiment [2], the 50% inhibitory concentration (IC50) is more than 100 µM. In the case of `Cc1cc(C)c(S(=O)(=O)N[C@@H](CNC(=O)C2=NOC(CCCC(=O)Nc3ncc[nH]3)C2)C(=O)O)c(C)c1` (stereo partly specified) [3-({5-[3-(1H-Imidazol-2-ylcarbamoyl)-propyl]-4,5-dihydro-isoxazole-3-carbonyl}-amino)-2-(2,4,6-trimethyl-benzenesulfonylamino)-propionic acid], in experiment [2], the IC50 was more than 100 µM. Take `Cc1cc(C)c(S(=O)(=O)N[C@@H](CNC(=O)C2=NOC(CCCc3cnc(N)[nH]3)C2)C(=O)O)c(C)c1` (stereo partly specified) [3-({5-[3-(2-Amino-1H-imidazol-4-yl)-propyl]-4,5-dihydro-isoxazole-3-carbonyl}-amino)-2-(2,4,6-trimethyl-benzenesulfonylamino)-propionic acid]: the IC50 was 0.28 µM in experiment [1] and 0.18 µM in experiment [2]. With `Cc1cc(C)c(S(=O)(=O)N[C@@H](CNC(=O)C2=NOC(CCCc3cccc(N)n3)C2)C(=O)O)c(C)c1` (stereo partly specified) [3-({5-[3-(6-Amino-pyridin-2-yl)-propyl]-4,5-dihydro-isoxazole-3-carbonyl}-amino)-2-(2,4,6-trimethyl-benzenesulfonylamino)-propionic acid], the IC50 in experiment [1] amounted to 78 µM. Consider `Cc1cc(C)c(S(=O)(=O)N[C@@H](CNC(=O)C2=NOC(CCCCNc3ncc[nH]3)C2)C(=O)O)c(C)c1` (stereo partly specified) [3-({5-[4-(1H-Imidazol-2-ylamino)-butyl]-4,5-dihydro-isoxazole-3-carbonyl}-amino)-2-(2,4,6-trimethyl-benzenesulfonylamino)-propionic acid], for which the IC50 in experiment [1] amounted to 0.85 µM. `O=C(NC[C@H](NS(=O)(=O)c1cccc2ccccc12)C(=O)O)C1=NOC(CCCCNc2ncc[nH]2)C1` (stereo partly specified) [3-({5-[4-(1H-Imidazol-2-ylamino)-butyl]-4,5-dihydro-isoxazole-3-carbonyl}-amino)-2-(naphthalene-1-sulfonylamino)-propionic acid]: the IC50 in experiment [1] was determined as 7.8 µM; in experiment [2] it was 0.57 µM. Regarding `Cc1cc(C)c(S(=O)(=O)N[C@@H](CNC(=O)C2=NOC(CCCCNC3=NCCN3)C2)C(=O)O)c(C)c1` (stereo partly specified) [3-({5-[4-(4,5-Dihydro-1H-imidazol-2-ylamino)-butyl]-4,5-dihydro-isoxazole-3-carbonyl}-amino)-2-(2,4,6-trimethyl-benzenesulfonylamino)-propionic acid], the IC50 in experiment [1] worked out at 0.69 µM; in experiment [2], 0.6 µM.

Consider `Cc1cc(C)c(S(=O)(=O)N[C@@H](CNC(=O)C2=NOC(CCCCNc3nccc4ccccc34)C2)C(=O)O)c(C)c1` (stereo partly specified) [3-({5-[4-(Isoquinolin-1-ylamino)-butyl]-4,5-dihydro-isoxazole-3-carbonyl}-amino)-2-(2,4,6-trimethyl-benzenesulfonylamino)-propionic acid], for which the values for the IC50 in experiment [1] and in experiment [2] were 78 µM and 6.5 µM, respectively. `Cc1cc(C)c(S(=O)(=O)N[C@@H](CNC(=O)C2=NOC(CCCCNc3cc4ccccc4cn3)C2)C(=O)O)c(C)c1` (stereo partly specified) [3-({5-[4-(Isoquinolin-3-ylamino)-butyl]-4,5-dihydro-isoxazole-3-carbonyl}-amino)-2-(2,4,6-trimethyl-benzenesulfonylamino)-propionic acid]: the IC50 is 11 µM in experiment [1] and 7.7 µM in experiment [2]. The like results for `Cc1cc(C)c(S(=O)(=O)N[C@@H](CNC(=O)C2=NOC(CCCCNc3ccccn3)C2)C(=O)O)c(C)c1` (stereo partly specified) [3-({5-[4-(Pyridin-2-ylamino)-butyl]-4,5-dihydro-isoxazole-3-carbonyl}-amino)-2-(2,4,6-trimethyl-benzenesulfonylamino)-propionic acid] were, in that order, 16 µM and 6.5 µM. As for `Cc1cc(C)c(S(=O)(=O)N[C@@H](CNC(=O)C2=NOC(CCNC(=O)Nc3ncc[nH]3)C2)C(=O)O)c(C)c1` (stereo partly specified) [3-[(5-{2-[3-(1H-Imidazol-2-yl)-ureido]-ethyl}-4,5-dihydro-isoxazole-3-carbonyl)-amino]-2-(2,4,6-trimethyl-benzenesulfonylamino)-propionic acid], the IC50 came to 120 µM in experiment [1] and 32 µM in experiment [2]. `Cc1cc(C)c(S(=O)(=O)N[C@@H](CNC(=O)C2=NOC(CCCCNC(=N)N)C2)C(=O)O)c(C)c1` (stereo partly drawn) [3-{5-[4-amino(imino)methylaminobutyl]-4,5-dihydro-3-isoxazolylcarboxamido}-2-mesitylsulfonamido-(2S)-propanoic acid]: it took 0.16 µM to reach half-maximal inhibition in experiment [1] (IC50).
